From ChEMBL document CHEMBL3877310, “Rickettsia prowazekii methionine aminopeptidase as a promising target for the development of antibacterial agents” (Bioorg Med Chem, 2017) come the findings set out here.

Data set [1] is filed under the species Rattus norvegicus. Description: Cytotoxicity against CD rat primary pulmonary vascular endothelial cells assessed as reduction in cell viability at 0.003 to 3 uM measured after 72 hrs by WST1 assay. The format is toxicity, cell-based. The procedure, abridged: (§1)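 Uninfected primary CD-rat pulmonary ECs (passage <15, DMEM high glucose/10% FBS/4 mM L-glutamine, 37 °C, 5% CO2) exposed to compounds over graded ranges with 0.3% DMSO as solvent. Viability read as WST-1 metabolism.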

The species named for data set [2] is Rattus norvegicus. The data set can be described thus: Cytotoxicity against CD rat primary pulmonary vascular endothelial cells assessed as reduction in cell viability at 0.3 to 300 uM measured after 72 hrs by WST1 assay. In kind it is toxicity, cell-based. In short, it runs like this: as §1
The species named for data set [3] is Rattus norvegicus. Description: Cytotoxicity against CD rat primary pulmonary vascular endothelial cells assessed as reduction in cell viability at 0.03 to 30 uM measured after 72 hrs by WST1 assay. In kind it is toxicity, cell-based. The procedure, abridged: as §1
(In general: Tetrazolium dyes change colour on reduction, which living cells bring about.)

Data set [4] has as its system Endothelial cell. Description: Antibacterial activity against Rickettsia prowazekii str. Breinl infected in CD rat primary pulmonary vascular endothelial cells assessed as protection against bacterial infection by measuring restoration of host cell viability at 0.03 to 30 uM measured 72 hrs post infection by WST1 assay. The format is functional, cell-based.
In data set [5] the test system is Endothelial cell. The data set can be described thus: Antibacterial activity against Rickettsia prowazekii str. Breinl infected in CD rat primary pulmonary vascular endothelial cells assessed as bacterial shape change at 25 ug/ml measured 72 hrs post infection by Hoechst 33258/phalloidin staining based fluorescence microscopic analysis. The format is functional.

Data set [6] has as its system Endothelial cell. Description: Antibacterial activity against Rickettsia prowazekii str. Breinl infected in CD rat primary pulmonary vascular endothelial cells assessed as protection against bacterial infection by measuring restoration of host cell viability at 0.3 to 300 uM measured 72 hrs post infection by WST1 assay. The format is functional, cell-based.
The species named for data set [7] is Rattus norvegicus. The data set can be described thus: Cytotoxicity against CD rat primary pulmonary vascular endothelial cells assessed as reduction in cell viability at 0.0075 to 7.5 uM measured after 72 hrs by WST1 assay. In kind it is toxicity, cell-based. In short, it runs like this: as §1
The nature of data set [8]: Antibacterial activity against Rickettsia prowazekii str. Breinl infected with 50:1 multiplicity of infection in CD rat primary pulmonary vascular endothelial cells assessed as restoration of host cell viability by measuring fold reduction in viability at 0.003 to 3 uM measured 72 hrs post infection by WST1 assay relative to control. The format is functional.
Data set [9] relates to Endothelial cell. The data set can be described thus: Antibacterial activity against Rickettsia prowazekii str. Breinl infected in CD rat primary pulmonary vascular endothelial cells assessed as protection against bacterial infection by measuring restoration of host cell viability at 0.003 to 3 uM measured 72 hrs post infection by WST1 assay. In kind it is functional, cell-based.

The species named for data set [10] is Rattus norvegicus. The data set can be described thus: Cytotoxicity against CD rat primary pulmonary vascular endothelial cells assessed as reduction in cell viability at 0.02 to 20 uM measured after 72 hrs by WST1 assay. The format is toxicity, cell-based. The procedure, abridged: as §1
Data set [11] in a line: Antibacterial activity against Rickettsia prowazekii str. Breinl infected with 50:1 multiplicity of infection in CD rat primary pulmonary vascular endothelial cells assessed as restoration of host cell viability by measuring fold reduction in viability at 0.3 to 300 uM measured 72 hrs post infection by WST1 assay relative to control. In kind it is functional.
For data set [12], the species on record is Rattus norvegicus. The data set can be described thus: Cytotoxicity against CD rat primary pulmonary vascular endothelial cells assessed as effect on appearance of cell monolayers at 300 uM measured after 72 hrs by Hoechst 33258/phalloidin staining based fluorescence microscopic analysis. In kind it is toxicity.
Data set [13] has as its system Endothelial cell. Description: Antibacterial activity against Rickettsia prowazekii str. Breinl infected in CD rat primary pulmonary vascular endothelial cells assessed as bacterial shape change at 300 uM measured 72 hrs post infection by Hoechst 33258/phalloidin staining based fluorescence microscopic analysis. The format is functional.
For data set [14], the target named is Methionine aminopeptidase 1 (Homo sapiens, UniProt P53582). The data set can be described thus: Inhibition of recombinant full length human His-tagged methionine aminopeptidase 1 expressed in Escherichia coli BL21(DE3) using methionylprolyl-p-nitroanilide as substrate preincubated for 20 mins followed by substrate addition measured for 20 mins in presence of CoCl2 by proline aminopeptidase coupled enzyme assay.

For data set [15], the target named is Methionine aminopeptidase 2 (Homo sapiens, UniProt P50579). Description: Inhibition of recombinant full length human N-terminal GST/His6-tagged methionine aminopeptidase 2 expressed in baculovirus infected sf9 cells using methionylprolyl-p-nitroanilide as substrate preincubated for 20 mins followed by substrate addition measured for 20 mins in presence of MnCl2 by proline aminopeptidase coupled enzyme assay.

Activity calls are given as the source filed them. No cut-off for these calls is given here.

Chain of Methionine aminopeptidase 2 (P50579 whole entry): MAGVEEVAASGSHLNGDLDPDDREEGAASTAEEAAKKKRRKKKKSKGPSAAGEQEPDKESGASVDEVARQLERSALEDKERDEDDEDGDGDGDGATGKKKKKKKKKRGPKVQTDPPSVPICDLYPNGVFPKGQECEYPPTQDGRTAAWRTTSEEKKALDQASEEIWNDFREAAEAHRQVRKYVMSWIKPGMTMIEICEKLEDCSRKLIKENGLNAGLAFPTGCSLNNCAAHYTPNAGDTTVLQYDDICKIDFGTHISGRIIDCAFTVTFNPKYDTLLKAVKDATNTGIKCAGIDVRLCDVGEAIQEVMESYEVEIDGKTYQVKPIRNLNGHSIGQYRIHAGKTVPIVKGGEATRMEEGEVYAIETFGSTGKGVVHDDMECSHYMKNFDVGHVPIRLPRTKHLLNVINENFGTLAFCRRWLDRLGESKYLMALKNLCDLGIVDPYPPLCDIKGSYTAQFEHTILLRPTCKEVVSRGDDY

As to `O=[N+]([O-])c1ccc(O)c2ncccc12` [NITROXOLINE], the Activity entry in the data set filed under Rattus norvegicus [1] is “Non-Toxic”.

Turning to `O=C(O)c1ccc(-c2ccccc2Cl)o1`, in the data set filed under Rattus norvegicus [2], the Activity entry is given as “Non-Toxic”.

On to `Oc1ccc(Cl)c2cccnc12` [CLOXYQUIN], for which the Activity result in the data set listed under Rattus norvegicus [3] was “Non-Toxic”. In addition, in the data set on Endothelial cell [4], the result was Active.

As for `O=C(O)c1ccc(-c2cc(Cl)ccc2Cl)o1`, in the data set filed under Rattus norvegicus [2], the Activity result is “Non-Toxic”.

For the compound `C[C@H]1c2cccc(O)c2C(=O)C2=C(O)[C@]3(O)C(=O)C(C(N)=O)=C(O)[C@@H](N(C)C)[C@@H]3[C@@H](O)[C@@H]21`, in the data set with Endothelial cell [5], the outcome was Active.

As for `Nc1n[nH]c(SCc2ccccc2Cl)n1`, the Activity result in the data set filed under Rattus norvegicus [2] is on record as “Non-Toxic”. Further, in the data set on Endothelial cell [6], the outcome was Active.

Take `O=[N+]([O-])c1cc(CN2CCCCC2)c(O)c2ncccc12`: the Activity result in the data set listed under Rattus norvegicus [7] was “Non-Toxic”.

With `Nc1nnc(SCc2ccc(Cl)cc2Cl)[nH]1`, the Activity entry in the data set filed under Rattus norvegicus [3] is on record as “Non-Toxic”.

Consider `O=[N+]([O-])c1cc(CN2CCOCC2)c(O)c2ncccc12`, for which the “fold change (FC)” value in data set [8] was determined as 1.2. The outcome in the data set with Endothelial cell [9] was Active. Moreover, the Activity result in the data set filed under Rattus norvegicus [1] is “Non-Toxic”.

As to `Oc1c(CN2CCOCC2)cc(Cl)c2cccnc12`, in the data set filed under Rattus norvegicus [10], the Activity result is reported as “Non-Toxic”.

Consider `Nc1nnc(SCc2ccc(Cl)cc2)[nH]1`, for which the Activity entry in the data set filed under Rattus norvegicus [2] and in the data set filed under Rattus norvegicus [12] was “Non-Toxic” each time. Also, in data set [11], the “fold change (FC)” value amounted to 1.2. For the same compound, the result in the data set on Endothelial cell [6] and in the data set on Endothelial cell [13] was Active.

As usually defined, the IC50 is the point on the concentration scale where inhibition reaches its midpoint. `Oc1cccc2cccnc12` [OXYQUINOLINE]: the IC50 came out at 12.9 µM in data set [14] and 1.27 µM in [15]. The Activity result in the data set listed under Rattus norvegicus [3] is listed as “Non-Toxic”. In the data set with Endothelial cell [4], the result was Active.

Regarding `CC(C)(C)c1ccc(CSc2nnc(N)[nH]2)cc1`, in [15], the IC50 was above 15 µM. Besides, the Activity result in the data set listed under Rattus norvegicus [3] was “Non-Toxic”.

For the compound `CC(C)c1ccc(CSc2nnc(N)[nH]2)cc1`, the Activity result in the data set filed under Rattus norvegicus [3] is “Non-Toxic”.

Take `Nc1n[nH]c(SCc2ccccc2)n1`: the Activity entry in the data set listed under Rattus norvegicus [2] was “Non-Toxic”. Moreover, the outcome with Endothelial cell [6] was Active.

Regarding `Nc1nnc(SCc2ccc(F)cc2)[nH]1`, in the data set filed under Rattus norvegicus [2], the Activity result was “Non-Toxic”. In addition, the outcome in the data set on Endothelial cell [6] was Active.

For `Cc1ccc(CSc2nnc(N)[nH]2)cc1`, the Activity entry in the data set filed under Rattus norvegicus [2] is listed as “Non-Toxic”. The result with Endothelial cell [6] was Active.

For the compound `Cc1ccc2cccc(O)c2n1` [8-HYDROXY QUINALDINE], the IC50 in data set [14] is above 15 µM. In the data set listed under Rattus norvegicus [1], the Activity result is reported as “Non-Toxic”.
